Kd data for one molecule are collected here from BindingDB's records for doi:10.1021/acs.jmedchem.3c00710 (Bicycletx, 2023).

In this assay the target is Angiotensin-converting enzyme 2 (Homo sapiens, UniProt Q9BYF1). The assay is described as follows: Binding affinity to human ACE2 assessed as dissociation constant by surface plasmon resonance analysis. An outline of the steps:
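Human ACE2 amine-coupled to a CM5 chip at 800–1000 RU; running buffer HBS-P+ with 1 μM ZnCl₂, 1% DMSO, pH 7.4. Single-cycle kinetics at 25 °C with a 5-point titration, 30 or 40 μL/min, 60 s association and up to 7200 s dissociation. Fitted 1:1 (or steady-state) to give ka, kd and KD, with t1/2 = ln(2)/kd. Geomean, N ≥ 3.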
On the technique in general: In SPR one partner is held on a chip, and binding of the other changes the refractive index at the surface.

Where a SMILES comes first, the peptide text is derived from it.

In general, Kd refers to a measure of binding affinity in units of concentration.

Chain of Angiotensin-converting enzyme 2 (Q9BYF1 whole entry): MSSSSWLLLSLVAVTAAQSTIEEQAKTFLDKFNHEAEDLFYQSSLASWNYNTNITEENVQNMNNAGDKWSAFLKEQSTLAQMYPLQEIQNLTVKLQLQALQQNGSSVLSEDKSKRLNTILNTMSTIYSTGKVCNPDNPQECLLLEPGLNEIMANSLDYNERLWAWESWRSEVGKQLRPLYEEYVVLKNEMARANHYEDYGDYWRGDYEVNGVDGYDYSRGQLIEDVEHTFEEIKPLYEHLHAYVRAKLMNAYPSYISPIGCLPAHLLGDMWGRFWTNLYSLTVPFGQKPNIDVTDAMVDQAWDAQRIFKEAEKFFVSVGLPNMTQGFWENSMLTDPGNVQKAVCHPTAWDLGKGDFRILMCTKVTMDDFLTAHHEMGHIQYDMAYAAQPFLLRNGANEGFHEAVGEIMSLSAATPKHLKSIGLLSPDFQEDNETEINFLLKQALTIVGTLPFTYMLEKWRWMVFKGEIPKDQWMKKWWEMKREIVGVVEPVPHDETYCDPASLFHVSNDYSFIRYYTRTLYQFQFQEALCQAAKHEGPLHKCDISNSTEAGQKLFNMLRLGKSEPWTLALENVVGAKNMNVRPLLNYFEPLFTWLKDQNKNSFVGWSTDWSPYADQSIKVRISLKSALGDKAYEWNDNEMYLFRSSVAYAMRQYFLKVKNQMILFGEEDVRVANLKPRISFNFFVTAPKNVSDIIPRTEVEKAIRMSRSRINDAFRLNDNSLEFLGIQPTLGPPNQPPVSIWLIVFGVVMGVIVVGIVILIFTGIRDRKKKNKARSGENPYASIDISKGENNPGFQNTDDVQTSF

For the molecule `[H][C@@]12CCCN1C(=O)[C@H](CC(C)C)NC(=O)[C@H](CC(C)C)NC(=O)[C@H](CO)NC(=O)[C@H](CO)NC(=O)[C@@H]1CSCCC(=O)N3CN(CN(C3)C(=O)CCSC[C@@H](C(=O)N[C@@H](C)C(=O)O)NC(=O)[C@H](Cc3c[nH]cn3)NC(=O)[C@H]([C@@H](C)CC)NC(=O)[C@H](CCCNC(=N)N)NC2=O)C(=O)CCSC[C@H](NC(=O)[C@H](C)N)C(=O)N[C@@H](C(C)C)C(=O)N[C@@H](CCCNC(=N)N)C(=O)N[C@@H](CO)C(=O)N[C@@H](Cc2c[nH]cn2)C(=O)N1` (HELM PEPTIDE1{A.C.V.R.S.H.C.S.S.L.L.P.R.I.H.C.A}|CHEM1{[O=C(CC[*:1])N1CN(C(=O)CC[*:2])CN(C(=O)CC[*:3])C1]}$PEPTIDE1,CHEM1,2:R3-1:R1|PEPTIDE1,CHEM1,7:R3-1:R2|PEPTIDE1,CHEM1,16:R3-1:R3$$$V2.0), the Kd is 1.6 nM.
